Data taken from ChEMBL document CHEMBL4257483, “Design, synthesis and bioactivities of phenithionate analogues or derivatives for anti-schistosomiasis” (Medchemcomm, 2018).
≈ marks a conversion by molar mass, not a printed value. Calls of active or inactive are those of the source. The rule behind the calls is not given here.

Legend:
[1] = Dissociation constant, pKa of the compound; assay type: physicochemical
[2] = Lipid/water partition coefficient, log P of the compound; assay type: physicochemical
[3] = tested on: Schistosoma japonicum; test: Antischistosomal activity against Schistosoma japonicum imago derived from infected mouse assessed as reduction in imago viability after 72 hrs; assay type: functional, organism-based
In short: (§1)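 Worms perfused with cold heparinised HBSS from mice infected percutaneously with S. japonicum cercariae: larvae at 15 days post-infection (260–280 cercariae), adults at 35 days (120–140 cercariae). Five male and female worms per well in 10% calf serum RPMI 1640 with penicillin, streptomycin and amphotericin B. Preincubated 4 h at 37 °C, 5% CO2, then compounds added and viability recorded over 72 h. IC50 taken at 50% survival. DMSO blank.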

[4] = tested on: Schistosoma japonicum; test: Antischistosomal activity against Schistosoma japonicum larva derived from infected mouse assessed as reduction in larva viability after 72 hrs; assay type: functional, organism-based; in short: as §1
[5] = tested on: Schistosoma mansoni; test: Antischistosomal activity against Schistosoma mansoni imago derived from infected mouse at 20 ug/ml after 72 hrs; assay type: functional, organism-based
[6] = tested on: Schistosoma japonicum; test: Antischistosomal activity against Schistosoma japonicum infected in mouse at 50 mg/kg/day, po treated for 5 days measured after day 9 post last dose by ELISA; assay type: functional, organism-based
In short: (§2)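 Male mice (20–22 g) infected via abdominal skin with 120–140 S. japonicum cercariae. From day 35 post-infection, dosed orally once daily for 5 days. Venous blood then clotted and centrifuged 15 min at 3500 rpm. Serum tested by triple dot ELISA and scored by spot colour: brown +++, yellow ++, slight yellow +, colourless –. DMSO blank.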

[7] = tested on: Schistosoma japonicum; test: Antischistosomal activity against Schistosoma japonicum infected in mouse at 25 mg/kg/day, po treated for 5 days measured after day 4 post last dose by ELISA; assay type: functional, organism-based; in short: as §2
[8] = tested on: Schistosoma japonicum; test: Antischistosomal activity against Schistosoma japonicum infected in mouse at 25 mg/kg/day, po treated for 5 days measured after day 8 post last dose by ELISA; assay type: functional, organism-based; in short: as §2
[9] = tested on: Schistosoma japonicum; test: Antischistosomal activity against Schistosoma japonicum imago derived from infected mouse at 20 ug/ml after 72 hrs; assay type: functional, organism-based; in short: as §1
[10] = tested on: Schistosoma japonicum; test: Antischistosomal activity against Schistosoma japonicum infected in mouse at 25 mg/kg/day, po treated for 5 days measured after day 6 post last dose by ELISA; assay type: functional, organism-based; in short: as §2
[11] = tested on: Schistosoma japonicum; test: Antischistosomal activity against Schistosoma japonicum infected in mouse at 25 mg/kg/day, po treated for 5 days measured after day 3 post last dose by ELISA; assay type: functional, organism-based; in short: as §2
[12] = tested on: Schistosoma japonicum; test: Antischistosomal activity against Schistosoma japonicum infected in mouse at 50 mg/kg/day, po treated for 5 days measured after day 8 post last dose by ELISA; assay type: functional, organism-based; in short: as §2
[13] = tested on: Schistosoma japonicum; test: Antischistosomal activity against Schistosoma japonicum infected in mouse at 50 mg/kg/day, po treated for 5 days measured after day 5 post last dose by ELISA; assay type: functional, organism-based; in short: as §2
[14] = tested on: Schistosoma japonicum; test: Antischistosomal activity against Schistosoma japonicum infected in mouse at 50 mg/kg/day, po treated for 5 days measured after day 4 post last dose by ELISA; assay type: functional, organism-based; in short: as §2
[15] = tested on: Schistosoma japonicum; test: Antischistosomal activity against Schistosoma japonicum infected in mouse at 50 mg/kg/day, po treated for 5 days measured after day 7 post last dose by ELISA; assay type: functional, organism-based; in short: as §2
[16] = tested on: Schistosoma japonicum; test: Antischistosomal activity against Schistosoma japonicum infected in mouse at 50 mg/kg/day, po treated for 5 days measured after day 6 post last dose by ELISA; assay type: functional, organism-based; in short: as §2
[17] = tested on: Schistosoma haematobium; test: Antischistosomal activity against Schistosoma haematobium imago derived from infected mouse at 20 ug/ml after 72 hrs; assay type: functional, organism-based
[18] = tested on: Schistosoma japonicum; test: Antischistosomal activity against Schistosoma japonicum infected in mouse at 25 mg/kg/day, po treated for 5 days measured after day 9 post last dose by ELISA; assay type: functional, organism-based; in short: as §2
[19] = tested on: Schistosoma japonicum; test: Antischistosomal activity against Schistosoma japonicum infected in mouse at 25 mg/kg/day, po treated for 5 days measured after day 5 post last dose by ELISA; assay type: functional, organism-based; in short: as §2
[20] = tested on: Schistosoma japonicum; test: Antischistosomal activity against Schistosoma japonicum infected in mouse at 25 mg/kg/day, po treated for 5 days measured after day 1 post last dose by ELISA; assay type: functional, organism-based; in short: as §2
[21] = Acute toxicity in po dosed mouse infected with Schistosoma japonicum treated for 5 days; assay type: organism-based; conditions: in vivo
[22] = tested on: Schistosoma japonicum; test: Antischistosomal activity against Schistosoma japonicum infected in mouse at 50 mg/kg/day, po treated for 5 days measured after day 1 post last dose by ELISA; assay type: functional, organism-based; in short: as §2
[23] = tested on: Schistosoma japonicum; test: Antischistosomal activity against Schistosoma japonicum infected in mouse at 25 mg/kg/day, po treated for 5 days measured after day 2 post last dose by ELISA; assay type: functional, organism-based; in short: as §2
[24] = tested on: Schistosoma japonicum; test: Antischistosomal activity against Schistosoma japonicum infected in mouse at 25 mg/kg/day, po treated for 5 days measured after day 7 post last dose by ELISA; assay type: functional, organism-based; in short: as §2
[25] = tested on: Schistosoma japonicum; test: Antischistosomal activity against Schistosoma japonicum infected in mouse at 50 mg/kg/day, po treated for 5 days measured after day 2 post last dose by ELISA; assay type: functional, organism-based; in short: as §2
[26] = tested on: Schistosoma japonicum; test: Antischistosomal activity against Schistosoma japonicum infected in mouse at 50 mg/kg/day, po treated for 5 days measured after day 3 post last dose by ELISA; assay type: functional, organism-based; in short: as §2

Compound	pKa [1]	logP [2]	IC50 [3] [µg/mL]	IC50 [4] [µg/mL]	Activity [7]	Activity [8]	Activity [10]	Activity [11]	Activity [18]	Activity [19]	Activity [20]	LD50 at 120 h [21] [mg/kg]	Activity [22]	Activity [23]	Activity [24]	further results
CC(=O)Nc1ccc(OC(=S)Nc2ccc(Nc3ccc(C(Cl)(Cl)Cl)cc3)cc2)cc1	9.01	6.07	20.1 (≈ 40.6 µM)	11.6 (≈ 23.4 µM)	–	–	–	–	–	–	–	–	–	–	–	–
O=[N+]([O-])c1ccc(Nc2ccc(NC(=S)Oc3ccc(O)cc3)cc2)cc1	9.22	4.54	8.05 (≈ 21.1 µM)	6.42 (≈ 16.8 µM)	Active	inactive	Active	Active	inactive	Active	Active	280	Active	Active	Active	Activity [5]: inactive; Activity [6]: inactive; Activity [9]: Active; Activity [12]: inactive; Activity [13]: Active; Activity [14]: Active; Activity [15]: inactive; Activity [16]: inactive; Activity [17]: inactive; Activity [25]: Active; Activity [26]: Active
CC(=O)Nc1ccc(OC(=S)Nc2ccc(Nc3ccc([N+](=O)[O-])cc3)cc2)cc1	9.04	4.32	15.2 (≈ 36 µM)	8.22 (≈ 19.5 µM)	–	–	–	–	–	–	–	–	–	–	–	–
O=[N+]([O-])c1ccc(Sc2ccc(NC(=S)Oc3ccc(O)cc3)cc2)cc1	9.21	5.25	30.5 (≈ 76.6 µM)	15.7 (≈ 39.3 µM)	–	–	–	–	–	–	–	–	–	–	–	–
CC(=O)Nc1ccc(OC(=S)Nc2ccc(Sc3ccc([N+](=O)[O-])cc3)cc2)cc1	8.99	5.06	31.2 (≈ 71 µM)	16.7 (≈ 37.9 µM)	–	–	–	–	–	–	–	–	–	–	–	–
CC(=O)Nc1ccc(OC(=S)Nc2ccc(Oc3ccc(C(F)(F)F)cc3)cc2)cc1	9.03	5.41	17.3 (≈ 38.7 µM)	10.4 (≈ 23.2 µM)	–	–	–	–	–	–	–	–	–	–	–	–
Oc1ccc(OC(=S)Nc2ccc(Nc3ccc(C(F)(F)F)cc3)cc2)cc1	9.23	6.04	6.68 (≈ 16.5 µM)	5.43 (≈ 13.4 µM)	Active	inactive	inactive	Active	inactive	Active	Active	> 500	Active	Active	inactive	Activity [5]: inactive; Activity [6]: inactive; Activity [9]: Active; Activity [12]: inactive; Activity [13]: inactive; Activity [14]: inactive; Activity [15]: inactive; Activity [16]: inactive; Activity [17]: inactive; Activity [25]: Active; Activity [26]: Active
Oc1ccc(OC(=S)Nc2ccc(Sc3ccc(C(F)(F)F)cc3)cc2)cc1	9.22	6.66	31.9 (≈ 75.6 µM)	16.6 (≈ 39.3 µM)	–	–	–	–	–	–	–	–	–	–	–	–
Oc1ccc(OC(=S)Nc2ccc(Nc3ccc(C(Cl)(Cl)Cl)cc3)cc2)cc1	9.23	6.79	12.4 (≈ 27.3 µM)	7.35 (≈ 16.2 µM)	Active	Active	Active	Active	Active	–	Active	> 500	inactive	Active	Active	Activity [5]: inactive; Activity [9]: Active; Activity [17]: inactive
Oc1ccc(OC(=S)Nc2ccc(Oc3ccc(C(Cl)(Cl)Cl)cc3)cc2)cc1	9.24	6.84	13.5 (≈ 29.8 µM)	7.98 (≈ 17.5 µM)	Active	inactive	Active	Active	inactive	Active	Active	> 500	Active	Active	inactive	Activity [5]: inactive; Activity [6]: Active; Activity [9]: Active; Activity [12]: Active; Activity [14]: Active; Activity [15]: Active; Activity [16]: Active; Activity [17]: inactive; Activity [25]: Active; Activity [26]: Active
O=[N+]([O-])c1ccc(Nc2ccc(NC(=S)Oc3ccccc3)cc2)cc1	–	–	8.21 (≈ 22.5 µM)	6.53 (≈ 17.9 µM)	Active	Active	Active	Active	Active	Active	Active	310	Active	Active	Active	–
Oc1ccc(OC(=S)Nc2ccc(Sc3ccc(C(Cl)(Cl)Cl)cc3)cc2)cc1	9.22	7.43	37.3 (≈ 79.2 µM)	21.1 (≈ 44.8 µM)	–	–	–	–	–	–	–	–	–	–	–	–
CC(=O)Nc1ccc(OC(=S)Nc2ccc(Sc3ccc(C(Cl)(Cl)Cl)cc3)cc2)cc1	9.01	6.71	40.4 (≈ 78.9 µM)	23.5 (≈ 46 µM)	–	–	–	–	–	–	–	–	–	–	–	–
CC(=O)Nc1ccc(OC(=S)Nc2ccc(Oc3ccc(C(Cl)(Cl)Cl)cc3)cc2)cc1	9.02	6.16	18.3 (≈ 36.9 µM)	10.2 (≈ 20.6 µM)	–	–	–	–	–	–	–	–	–	–	–	–
Oc1ccc(OC(=S)Nc2ccc(Oc3ccc(C(F)(F)F)cc3)cc2)cc1	9.23	6.11	6.35 (≈ 15.7 µM)	5.21 (≈ 12.9 µM)	Active	inactive	inactive	Active	inactive	Active	Active	> 500	Active	Active	inactive	Activity [5]: inactive; Activity [6]: inactive; Activity [9]: Active; Activity [12]: inactive; Activity [13]: inactive; Activity [14]: inactive; Activity [15]: inactive; Activity [16]: inactive; Activity [17]: inactive; Activity [25]: Active; Activity [26]: Active
CC(=O)Nc1ccc(OC(=S)Nc2ccc(Oc3ccc([N+](=O)[O-])cc3)cc2)cc1	9.04	4.81	14.1 (≈ 33.3 µM)	8.24 (≈ 19.5 µM)	–	–	–	–	–	–	–	–	–	–	–	–
CC(=O)Nc1ccc(OC(=S)Nc2ccc(Sc3ccc(C(F)(F)F)cc3)cc2)cc1	9.02	5.96	33.7 (≈ 72.8 µM)	19 (≈ 41.1 µM)	–	–	–	–	–	–	–	–	–	–	–	–
CC(=O)Nc1ccc(OC(=S)Nc2ccc(Nc3ccc(C(F)(F)F)cc3)cc2)cc1	9.05	5.32	20 (≈ 44.9 µM)	11.2 (≈ 25.1 µM)	–	–	–	–	–	–	–	–	–	–	–	–
O=C(C1CCCCC1)N1CC(=O)N2CCc3ccccc3C2C1 (configuration not stated) [PRAZIQUANTEL]	–	–	7.98 (≈ 25.5 µM)	6.33 (≈ 20.3 µM)	Active	inactive	Active	Active	inactive	Active	Active	> 500	Active	Active	inactive	Activity [6]: inactive; Activity [12]: inactive; Activity [13]: Active; Activity [14]: Active; Activity [15]: inactive; Activity [16]: Active; Activity [25]: Active; Activity [26]: Active
